# Experimental data from ChEMBL document CHEMBL1275347, “New fluoro derivatives of the pyrazolo[5,1-c][1,2,4]benzotriazine 5-oxide system: evaluation of fluorine binding properties in the benzodiazepine site on γ-aminobutyrric acid type A (GABA(A)) receptor. Design, synthesis, biological, and molecular modeling investigation” (J Med Chem, 2010).
# Active and inactive are the calls of the source. The calls are words filed in the database; no cut-off is given here.
# Tests used:
# [1] = Displacement of [3H]Ro15-1788 from GABA(A) receptor benzodiazepine site in bovine brain membrane; assay type: cell membranes, Bos taurus
# Procedure, shortened: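 Bovine cerebral cortex membranes were diluted in 50 mM Tris-citrate pH 7.4 and used for [3H]Ro15-1788 displacement, with at least six test concentrations. Five experiments were run in triplicate. IC50 came from iterative curve fitting and Ki from Cheng-Prusoff, reported as mean ± SEM. Ki was derived only where inhibition at 10 μM exceeded 80%.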
# Mus musculus [2] = experiment: Toxicity in CD1 albino mouse at 10 mg/kg, po in presence of 100 mg/kg, po flumazenil; assay type: organism-based; conditions: in vivo
# Mus musculus [3] = experiment: Anticonvulsant activity in CD1 albino mouse assessed as protection against pentylenetetrazole-induced shock and convulsion at 30 mg/kg, ip treated after 30 mins of pentylenetetrazole measured for 30 mins; assay type: functional; conditions: route intraperitoneal
# Mus musculus [4] = experiment: Anxiolytic activity in CD1 albino mouse assessed as sleeping time at 10 mg/kg, po pretreated 30 mins before test; assay type: functional
# Procedure, shortened: (§1)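 Male CD-1 mice given compound po in 1% carboxymethylcellulose 30 min before ethanol (4 g/kg ip). Sleep time is the duration of loss of righting reflex, capped at 210 min. Values are mean ± SEM of treated mice.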
# Mus musculus [5] = experiment: Toxicity in CD1 albino mouse assessed as number of falls from rod over 30 seconds at 10 mg/kg, po after 25 mins of drug administration by rotarod test; assay type: organism-based; parameters: dose 10 mg/kg, route oral; conditions: in vivo
# Procedure, shortened: (§2)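 Rota-rod test in male CD-1 mice dosed po in 1% CMC. Falls from the rod were counted over 30 s, 25 min after dosing. Methods give the rod speed as 24 rpm; the table gives 16 rpm. Values are mean ± SEM.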
# Mus musculus [6] = experiment: Toxicity in CD1 albino mouse assessed as myorelaxant activity over 35 mins at 10 mg/kg, po by grip-strength meter assay; assay type: organism-based; parameters: dose 10 mg/kg, route oral; conditions: in vivo
# Procedure, shortened: (§3)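 Grip-strength meter test in male CD-1 mice given compound po in 1% CMC 30 min before testing. Grip force was read in g at 35 min. Values are mean ± SEM.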
# Mus musculus [7] = experiment: Anxiolytic activity in CD1 albino mouse at 30 mg/kg, po by light/dark box test; assay type: functional, organism-based; parameters: dose 30 mg/kg
# Procedure, shortened: (§4)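 Male CD-1 mice dosed po in 1% CMC 30 min before the light-dark box test. Each mouse was placed in the centre of the lit area facing away from the dark side and explored for 5 min. Transfers between compartments and time spent in the light were scored. n = 9-10 per group, mean ± SEM.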
# Mus musculus [8] = experiment: Effect on duration of loss of righting reflex in ethanol-induced in CD1 albino mouse at 3 mg/kg, po preincubated 30 mins before ethanol challenge; assay type: functional, organism-based; parameters: dose 3 mg/kg; procedure, shortened: as §1
# Mus musculus [9] = experiment: Toxicity in CD1 albino mouse assessed as myorelaxant activity over 35 mins at 30 mg/kg, po by grip-strength meter assay; assay type: organism-based; parameters: dose 30 mg/kg, route oral; conditions: in vivo; procedure, shortened: as §3
# Mus musculus [10] = experiment: Effect on learning and memory process in CD1 albino mouse assessed as improvement in retention latency at 3 mg/kg, po after 24 hrs by passive avoidance test; assay type: functional, organism-based; parameters: dose 3 mg/kg
# Procedure, shortened: (§5)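 Passive avoidance test in male CD-1 mice. Compounds were given po 30 min before training, and retention latency was tested 24 h later. n = 9-11 per group, mean ± SEM.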
# Mus musculus [11] = experiment: Anxiolytic activity in CD1 albino mouse at 3 mg/kg, po by light/dark box test; assay type: functional, organism-based; parameters: dose 3 mg/kg; procedure, shortened: as §4
# Mus musculus [12] = experiment: Effect on learning and memory process in CD1 albino mouse assessed as improvement in retention latency at 10 mg/kg, po after 24 hrs by passive avoidance test; assay type: functional, organism-based; parameters: dose 10 mg/kg; procedure, shortened: as §5
# Mus musculus [13] = experiment: Anticonvulsant activity in CD1 albino mouse assessed as protection against pentylenetetrazole-induced shock and convulsion at 10 mg/kg, ip treated after 30 mins of pentylenetetrazole measured for 30 mins; assay type: functional; conditions: route intraperitoneal
# Mus musculus [14] = experiment: Effect on duration of loss of righting reflex in ethanol-induced in CD1 albino mouse at 10 mg/kg, po preincubated 30 mins before ethanol challenge; assay type: functional, organism-based; parameters: dose 10 mg/kg; procedure, shortened: as §1
# Mus musculus [15] = experiment: Anxiolytic activity in CD1 albino mouse assessed as sleeping time at 3 mg/kg, po pretreated 30 mins before test; assay type: functional; procedure, shortened: as §1
# Mus musculus [16] = experiment: Toxicity in CD1 albino mouse assessed as number of falls from rod over 30 seconds at 30 mg/kg, po after 25 mins of drug administration by rotarod test; assay type: organism-based; parameters: dose 30 mg/kg, route oral; conditions: in vivo; procedure, shortened: as §2
# Mus musculus [17] = experiment: Anxiolytic activity in CD1 albino mouse at 10 mg/kg, po by light/dark box test; assay type: functional, organism-based; parameters: dose 10 mg/kg; procedure, shortened: as §4
# Bos taurus = organism: Bos taurus; experiment: Displacement of [3H]Ro15-1788 from GABA(A) receptor benzodiazepine site in bovine brain membrane at 10 uM; assay type: cell membranes
# Procedure, shortened: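 Percent inhibition of specific [3H]Ro15-1788 binding to bovine cerebral cortex membranes in 50 mM Tris-citrate pH 7.4, measured with test compound at 10 μM.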
# Mus musculus [18] = experiment: Anxiolytic activity in CD1 albino mouse at 10 mg/kg, po by light/dark box test in presence of 100 mg/kg, po flumazenil; assay type: functional, organism-based
# Mus musculus [19] = experiment: Effect on learning and memory process in CD1 albino mouse assessed as improvement in retention latency at 100 mg/kg, po after 24 hrs by passive avoidance test; assay type: functional, organism-based; parameters: dose 100 mg/kg
# Procedure, shortened: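 Passive avoidance in male CD-1 mice; flumazenil suspended in 1% carboxymethylcellulose, dosed 30 min before training; retention test 24 h later, retention latency recorded. 9-11 mice per group; mean ± SEM versus control.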
# Mus musculus [20] = experiment: Anxiolytic activity in CD1 albino mouse assessed as sleeping time at 0.3 mg/kg, ip pretreated 20 mins before test; assay type: functional; conditions: route intraperitoneal
# Procedure, shortened: (§6)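 Male CD-1 mice given diazepam ip (suspended in 1% carboxymethylcellulose) 20 min before test. Ethanol 4 g/kg ip injected […]; duration of loss of righting reflex taken as sleep time, capped at 210 min. Mean ± SEM; ANOVA with Scheffe post hoc test versus 1% CMC controls.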
# Mus musculus [21] = experiment: Anxiolytic activity in CD1 albino mouse assessed as sleeping time at 1 mg/kg, ip pretreated 20 mins before test; assay type: functional; conditions: route intraperitoneal; procedure, shortened: as §6
# Mus musculus [22] = experiment: Effect on learning and memory process in CD1 albino mouse assessed as improvement in retention latency at 30 mg/kg, po after 24 hrs by passive avoidance test; assay type: functional, organism-based; parameters: dose 30 mg/kg; procedure, shortened: as §5
compound,measurement,setting,value
CCOC(=O)c1cnn2c1n[n+]([O-])c1ccc(OC(F)F)cc12,Ki,[1],0.00575 µM
[O-][n+]1nc2c(Cl)cnn2c2cc(C(F)(F)F)ccc21,Ki,[1],0.175 µM
[O-][n+]1nc2c(-c3cccs3)cnn2c2cc(C(F)(F)F)ccc21,Ki,[1],0.057 µM
[O-][n+]1nc2c(-c3ccsc3)cnn2c2cc(C(F)(F)F)ccc21,Ki,[1],0.192 µM
CCOC(=O)c1cnn2c1n[n+]([O-])c1ccc(C(F)(F)F)cc12,Ki,[1],0.316 µM
O=C(OCc1cccs1)c1cnn2c1n[n+]([O-])c1ccc(C(F)(F)F)cc12,Activity,Mus musculus [2],Non-toxic
same,Ki,[1],0.01 µM
same,Activity,Mus musculus [3],0%
same,Time,Mus musculus [4],40.8 s
same,Activity,Mus musculus [5],0.1
same,Activity,Mus musculus [6],52.6 g
same,Activity,Mus musculus [7],Active
same,Activity,Mus musculus [8],inactive
same,Activity,Mus musculus [9],57.9 g
same,Activity,Mus musculus [10],Active
same,Activity,Mus musculus [11],Active
same,Activity,Mus musculus [12],Active
same,Activity,Mus musculus [13],0%
same,Activity,Mus musculus [14],inactive
same,Time,Mus musculus [15],48.6 s
same,Activity,Mus musculus [16],0.2
same,Activity,Mus musculus [17],Active
CCOC(=O)c1cnn2c1n[n+]([O-])c1cc(C(F)(F)F)ccc12,inhibition,Bos taurus,3%
[O-][n+]1nc2c(F)cnn2c2cc(OCc3cccs3)ccc21,Ki,[1],0.0933 µM
[O-][n+]1nc2c(Br)cnn2c2ccc(C(F)(F)F)cc21,inhibition,Bos taurus,38%
COc1ccccc1C(=O)c1cnn2c1n[n+]([O-])c1ccc(C(F)(F)F)cc12,Ki,[1],1.54 µM
CCOC(=O)c1cnn2c1nnc1ccc(OC(F)F)cc12,Ki,[1],0.0517 µM
[O-][n+]1nc2c(F)cnn2c2cc(OCc3ccco3)ccc21,Ki,[1],0.129 µM
COc1ccccc1COC(=O)c1cnn2c1n[n+]([O-])c1ccc(C(F)(F)F)cc12,Ki,[1],0.0058 µM
same,Activity,Mus musculus [3],0%
same,Time,Mus musculus [4],54.3 s
same,Activity,Mus musculus [18],inactive
same,Activity,Mus musculus [5],0.2
same,Activity,Mus musculus [6],51.7 g
same,Activity,Mus musculus [8],inactive
same,Activity,Mus musculus [9],48.5 g
same,Activity,Mus musculus [12],inactive
same,Activity,Mus musculus [13],0%
same,Activity,Mus musculus [14],inactive
same,Time,Mus musculus [15],36.2 s
same,Activity,Mus musculus [16],0.2
same,Activity,Mus musculus [17],Active
[O-][n+]1nc2c(F)cnn2c2cc(Cl)ccc21,inhibition,Bos taurus,50%
[O-][n+]1nc2c(F)cnn2c2cc(OCc3ccncc3)ccc21,Ki,[1],0.381 µM
COc1ccccc1COc1ccc2c(c1)n1ncc(F)c1n[n+]2[O-],Ki,[1],0.00319 µM
FC(F)Oc1ccc2nnc3c(I)cnn3c2c1,Ki,[1],0.00501 µM
[O-][n+]1nc2c(I)cnn2c2cc(C(F)(F)F)ccc21,Ki,[1],0.018 µM
[O-][n+]1nc2c(Br)cnn2c2cc(C(F)(F)F)ccc21,Ki,[1],0.139 µM
O=C(OCc1cccs1)c1cnn2c1n[n+]([O-])c1cc(C(F)(F)F)ccc12,inhibition,Bos taurus,34%
O=C(OCc1cccs1)c1cnn2c1nnc1ccc(OC(F)F)cc12,Ki,[1],0.00104 µM
O=C(c1cccs1)c1cnn2c1n[n+]([O-])c1ccc(C(F)(F)F)cc12,Ki,[1],0.164 µM
C#CCOc1ccc2c(c1)n1ncc(F)c1n[n+]2[O-],Ki,[1],0.268 µM
CCOC(=O)c1ncn2c1CN(C)C(=O)c1cc(F)ccc1-2,Activity,Mus musculus [19],Active
CN1C(=O)CN=C(c2ccccc2)c2cc(Cl)ccc21 [DIAZEPAM],Ki,[1],0.01 µM
same,Time,Mus musculus [20],134.5 s
same,Time,Mus musculus [21],14.5 s
[O-][n+]1nc2c(F)cnn2c2cc(OCc3ccccc3OC(F)(F)F)ccc21,inhibition,Bos taurus,27%
COc1ccccc1COC(=O)c1cnn2c1n[n+]([O-])c1cc(C(F)(F)F)ccc12,inhibition,Bos taurus,38%
[O-][n+]1nc2c(-c3ccoc3)cnn2c2cc(C(F)(F)F)ccc21,Ki,[1],0.112 µM
[O-][n+]1nc2c(I)cnn2c2cc(OC(F)F)ccc21,Ki,[1],0.00247 µM
same,Activity,Mus musculus [22],inactive
same,Activity,Mus musculus [10],inactive
same,Activity,Mus musculus [12],inactive
same,Activity,Mus musculus [13],0%
same,Activity,Mus musculus [17],Active
